High-throughput results (PubChem)
Rows were chosen to be rich in hits. Some 8.9% of all compounds tested hit in one or more screens of this group.
b-catenin transl = modulators of beta-catenin nuclear translocation, primary screen, imaging, HeLa cells, immunofluorescence, high-content; 0.3% of 190,000 active; nuclear translocation activity, % at 5 µM;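 active = nuclear translocation activity above 50% at 5 µM, with a well cell count of 50 or more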;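 note: per-cell ratio of nuclear to cytoplasmic median beta-catenin stain intensity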
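Test system: HeLa cells, endogenous beta-catenin; Compound: single 5 µM dose plus 0.02–20 µM confirmation series; Times: compound exposure 24 h at 37°C; Signal: fluorescence imaging of beta-catenin antibody stain plus DAPI; Read-out: % activation, nuclear-to-cytoplasmic median beta-catenin signal ratio per cell.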
Dynein cargo inh = inhibitors of GR-EGFP nuclear translocation, primary screen, dynein cargo transport inhibitor project, imaging, high-content, 3617.4 mouse cells | 0.47% of 220,000 active | z-score, hits read low | test concentration mostly 20 µM; stimulated with dexamethasone, 1 µM; active compounds read low | AID 1381, 2008;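 active = plate z-score of nuclear minus cytoplasmic receptor signal below a set negative limit, without overly bright fluorescence or cell loss, cut at about -3.5 in these data, passing the limit was not always enough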;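 note: z-score of nuclear minus cytoplasmic ring GR-EGFP intensity difference per well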
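Medium: Induction medium lacking tetracycline, stripped serum | Probe or stimulus: 1.0 µM final dexamethasone stimulus | Schedule: 48 h induction, then 1 h compound, then 30 min agonist, 37 °C | Signal: Automated 10x imaging of fixed Hoechst-stained cells | Evaluation: Per-cell GR-EGFP intensity, nucleus versus surrounding cytoplasmic ring, well-averaged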
Lmaj promast = Leishmania major promastigote growth inhibition, primary screen. Leishmania major promastigotes, resazurin fluorescence viability. inhibition, % at 10 µM. 9% of 200,000 active; in the data active = inhibition above about 50%;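 note: promastigotes grown with compound for 44 hours at 28 °C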
HSV augment = enhancers of HSV replication in host cells, fold increase, host cell viability | 0.005% of 220,000 active | AID 1956, 2009 | HSV replication augmentation in cells | maximum fold increase; in the data active = maximum fold increase above about 1.5; tested in PC3 cells
MT stabilizer = microtubule stabilizers in HeLa cells, primary screen, imaging, high-content imaging. HeLa tubulin immunostaining HCS, 24 h; share of cells brighter than vehicle mean+2SD. % tubulin-high responders, % at 10 µM. 0.83% of 200,000 active. AID 2205, 2009;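 active = plate Z-score above 3 for both tubulin-high and condensed-nucleus cell shares, with cell loss under 80%, at 10 µM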;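 note: anti alpha tubulin signal scored within the nucleus-defined area of each cell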
A number is an active result; 0 = inactive; ? = inconclusive; - = no result given.

SMILES	b-catenin transl	Dynein cargo inh	Lmaj promast	HSV augment	MT stabilizer
CC(C)CCc1c(O)nc(SCC(C)C)[nH]c1=O	0	0	0	0	0
O=C(NCc1cccnc1)c1sc2cc(Cl)ccc2c1Cl	0	0	82	0	0
N#Cc1ccc(-c2cn(-c3ccccc3)c3[n+]2CCCS3)cc1	0	0	0	0	0
Cc1c(Cl)cccc1NC(=S)N1CCN(Cc2ccc3c(c2)OCO3)CC1	0	0	74.0	0	0
O=C(Cc1ccc(Cl)cc1)Nc1ccc(Br)cc1	0	0	0	0	0
O=C(OC1CCc2ccccc2C1=O)c1ccccc1O (stereo not given)	-	0	0	0	0
Oc1ccc(/C=N/Nc2nc(N3CCCCCC3)nc(N3CCCCCC3)n2)c(O)c1	0	0	0	0	0
COc1cc(Cl)cc2c1Sc1ccccc1/C2=C/CCN(C)C	0	0	59	0	0
Cc1ccccc1S(=O)(=O)c1c(C)cc(C)n(CC(C)C)c1=O	-	0	91	0	0
O=C(/C=C/c1ccccc1)c1ccc2c3c(cccc13)CC2	0	0	71	0	0
COc1ccc(C(CC(=O)O)NS(=O)(=O)c2ccc(C)cc2)cc1OC (stereo not given)	0	0	0	0	0
CCCNC1=C(N(C(C)=O)c2cccc(F)c2)C(=O)c2ccccc2C1=O	-	0	99.4	0	0
O=C(Nc1ccc2c(c1)OCO2)c1cc(C2CC2)on1	0	0	52	0	0
CCn1c(C2CCN(Cc3ccccc3)CC2)n[nH]c1=S	0	0	0	0	0
CC(C)C(c1nnnn1CC1CCCO1)N1CCN(C2CCCC2)CC1 (stereo not given)	0	0	0	0	0
Cn1c(N/N=C/c2c[nH]c3ccccc23)nc2ccccc21	0	0	101	?	0
O=C(NCc1ccccc1Cl)c1ccccc1CCc1ccccc1	0	0	54	0	0
CC(=O)c1c(N2CCN(Cc3ccccc3)CC2)nc(=S)n(Cc2ccccc2)c1C	0	0	63	0	0
Oc1cccc(C(O)CNCc2ccc(OCc3ccc(Cl)cc3Cl)cc2)c1 (stereo not given)	0	0	97.0	0	0
Cc1cc2c(c(=O)n1Cc1cccnc1)C(Cc1ccccc1)C(C#N)=C(N)O2 (stereo not given)	0	0	0	0	0
COc1cccc(Nc2nnc(SCN3C(=O)c4ccccc4C3=O)s2)c1	0	0	0	0	0
C=CCc1cccc(/C=N/NC(=O)c2ccccc2Br)c1O	0	0	0	0	0
Cc1cc(C)cc(NS(=O)(=O)c2cnc(Cl)c(Cl)c2)c1	0	0	82	0	0
CCOC(=O)c1ccc(NC(=S)N2CCSC2c2ccc(Br)cc2)cc1 (stereo not given)	0	0	87	0	0
COc1ccc(C(=O)CC(Nc2ccc([N+](=O)[O-])cc2)c2ccc(OC)cc2)cc1 (stereo not given)	0	0	82	0	0
SMILES	b-catenin transl	Dynein cargo inh	Lmaj promast	HSV augment	MT stabilizer
COc1ccc(C(=O)NCC(=O)N/N=C/C(C)=C/c2ccco2)cc1OC	-	0	0	0	0
Cc1ccc(C)c(N2CCN(C(=O)CC3Sc4ccccc4NC3=O)CC2)c1 (stereo not given)	0	0	0	0	0
CS(=O)(=O)N(CC(=O)Nc1ccccc1C(=O)NCCc1ccccc1)c1ccc2c(c1)OCCO2	0	0	99	0	0
Cc1ccc(-c2nc(N)sc2CC(=O)OCC(=O)NCCC(C)C)cc1	0	0	60	0	0
CC(OC(=O)c1ccc2c(c1)C(=O)N(Cc1ccncc1)C2=O)C(=O)Nc1cccc(Cl)c1Cl (stereo not given)	0	0	0	0	0
COc1ccc(CC2(CO)CCN(Cc3cccc4nccnc34)CC2)cc1	0	0	0	0	0
O=S1(=O)c2ccccc2N=NN1Cc1cc(Cl)cc(Cl)c1	0	0	0	0	0
Cc1ccc(NC(=S)N=Nc2c(O)[nH]c3ccccc23)cc1	0	0	90.6	0	0
CCOC(=O)c1ccc(Cl)c(NC(=O)c2cccnc2)c1	0	0	0	0	0
CC1=NN(C(=O)c2ccc(Br)cc2)C(O)(C(F)(F)OC(F)(F)F)C1 (stereo not given)	0	0	0	-	0
CN(C)CCCN(Cc1cc2cc3c(cc2[nH]c1=O)OCO3)C(=S)Nc1ccccc1	0	0	0	0	0
O=C(N/N=C/c1cc(Br)c(O)c(Br)c1)c1cccc(C(F)(F)F)c1	0	0	0	0	0
COc1cc(/C=C(\C#N)c2nc3ccc(C)cc3[nH]2)cc([N+](=O)[O-])c1O	0	0	0	0	0
COc1cccc(-c2cc(C(=O)Nc3cccnc3)no2)c1	111.3	0	0	0	0
O=C(CNC(=O)c1cccc(F)c1)N/N=C/c1cc(Br)ccc1OC(=O)/C=C/c1ccco1	-	0	84.4	0	0
CCOC(=O)c1cnn(-c2nc(-c3ccc(C)cc3)cs2)c1C(F)(F)F	0	0	0	0	28.7
C=COC(=O)CSc1nc(-c2cccs2)ccc1C#N	0	0	0	0	0
Cc1ccc(N(C)S(=O)(=O)c2cccc(C(=O)Nc3nc4ccccc4[nH]3)c2)cc1	0	0	90	0	0
COc1ccc(/C=C/C(=O)Nc2cccc(F)c2)cc1S(=O)(=O)N1CCOCC1	0	0	50.1	0	0
CCOC(=O)c1c(NC(=O)CN2CCCc3ccccc32)sc(C)c1C	0	0	0	0	0
S=C(Nc1ccc(Cl)cc1)c1nc2ccccc2[nH]1	0	0	88	0	0
CC(=O)CCc1ccc(OCCCCN2CCC(Cc3ccccc3)CC2)cc1	0	0	93.6	0	0
CN1CCN(C2=Cc3cc(Cl)ccc3Sc3cc(F)ccc32)CC1	-	0	100	0	0
O=C(Nc1ccc(Br)c(C(F)(F)F)c1)c1ccccc1	0	0	61	0	0
C/C(CCc1ccccc1)=N\NC(=O)c1ccccc1[N+](=O)[O-]	0	0	0	-	0
SMILES	b-catenin transl	Dynein cargo inh	Lmaj promast	HSV augment	MT stabilizer
c1ccc2c(c1)nc(NCc1ccc3c(c1)OCO3)n2CCN1CCOCC1	0	0	0	0	0
CN(C)CCCN(C(=O)c1ccc2c(c1)CCCC2)c1nc2ccc(Cl)cc2s1	0	0	78.9	0	0
CC(OC(=O)C1CCN(S(=O)(=O)c2ccc(Cl)cc2)CC1)C(=O)N1CCc2ccccc21 (stereo not given)	0	0	98	0	0
COc1ccc(-c2ccc(SCC(=O)Nc3nnc(C)s3)nn2)cc1	0	0	0	0	0
CCOC1=C/C(=C/c2c(N)n3nc(-c4ccccc4)sc3nc2=O)C=CC1=O	0	0	0	-	0
O=C(C1CC1)n1cc(C(=S)N2CCOCC2)c2ccccc21	0	0	0	0	0
